Each structure is given as a SMILES string. Active and inactive are the calls of the source.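 Rule for the calls: active = compounds whose fitted half-maximal concentration for reducing fibroblast viability is 100 µM or lower; inactive = the rest.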

The assay can be described thus: inhibition of LL 47 lung fibroblast growth, concentration-response curve, selectivity screen for endothelial cell growth inhibitor project, cellular system, ATP luminescence readout (AID 821).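 Note: 100% = median of untreated cell-only wells and 0% = no luminescence.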 As to conditions: LL 47 lung fibroblast viability, ATP luminescence; at 20 µM (top of the series). In a few lines: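 assay system = LL 47 human lung fibroblasts | quantity = 1,150 cells per well | compound = dose series 0.039–20 µM final, 0.2% DMSO | incubation = overnight cell settling, then 72 h compound exposure at 37 °C | signal = CellTiter-Glo luminescence readout of viable cells | read-out basis = % viability versus median cell-only wells, four-parameter EC50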
On to `CC1(C)Cc2c(C#N)c(N3CCN(C(=O)c4ccco4)CC3)nc(Cc3ccccc3)c2CO1`, for which the viability is 87.4% (inactive).
In the case of `Cc1ccc2[nH]c3c(c2c1)CCC3=O`, the viability is 110% (inactive).
The same measure for `O=C(Nc1nnc(-c2ccc3c(c2)OCCO3)o1)c1ccc(Cc2ccccc2)cc1`: 97.9% (inactive).
The result for `Cc1cccc(NC(=O)c2cc(NC(=O)c3ccco3)ccc2N2CCCCC2)c1` reads 82.5% (inactive).
The result for `Cc1cc(Cl)ccc1OCCCC(N)=O` reads 95% (inactive); that for `COc1ccc(NC(=O)c2ccccc2NC(=O)COc2ccccc2)cc1`, 93.3% (inactive).
Take `Cc1ccccc1-n1ncc2c([N+](=O)[O-])cc([N+](=O)[O-])cc21`: the viability was 90.7% (inactive).
Regarding `Cc1cc(C(=O)OC(C)C(=O)Nc2cccc(S(=O)(=O)N3CCOCC3)c2)c(C)o1` (centres undefined), the viability is 105% (inactive).
The same measure for `O=c1/c(=C/c2ccco2)sc2n1CN(c1cccc(Br)c1)CN=2`: 106% (inactive); for `COc1ccc2cc3cc(C(=O)Nc4ccc5c(c4)OCO5)oc3nc2c1`: 88.3% (inactive); for `CCCCCn1c(CN2CCN(c3cc(Cl)ccc3C)CC2)nc2c1c(=O)[nH]c(=O)n2C`: 81.2% (inactive).
The same measure for `CCCCn1c(SCC(=O)Nc2cc(NC(=O)c3ccco3)ccc2C)nc2ccccc2c1=O`: 99.3% (inactive); for `Cc1cccc(C)c1N1CCN(c2ccc3nnc(C(F)(F)F)n3n2)CC1`: 81.7% (inactive); for `CNC(=O)c1ccc(-c2sc3nc(N4CCOCC4)c4c(c3c2N)CCCC4)o1`: 90.4% (inactive).
The same measure for `Cc1cc(S(=O)(=O)N2CCN(Cc3ccc4c(c3)OCO4)CC2)cc(C)c1N1CCCC1=O`: 100% (inactive); for `COc1ccc2nc3oc(C(=O)N4CCN(c5ccccc5F)CC4)cc3cc2c1`: 108% (inactive).
Consider `Cc1ccc(-n2c(SCC(=O)Nc3nccs3)nc3c(c2=O)SCC3)cc1`, for which the viability is 107% (inactive).
For the molecule `COc1ccc(CNC(=O)C(C#N)c2nc3ccccc3nc2N2CCN(C)CC2)cc1` (centres undefined), the viability is 97.9% (inactive).
Consider `Cc1nc2cc(N3CCCCC3)c(NC(=O)c3cccnc3)cc2c(=O)n1Cc1ccccc1`, for which the viability was 91.8% (inactive).
The same measure for `Cc1ccc(/C=C/C(=O)c2ccccc2)cc1`: 85.6% (inactive); for `CC(C)c1ccc(C2C3CSCC=C3C(C#N)=C(N)C2(C#N)C#N)cc1` (centres undefined): 88.4% (inactive).
For the molecule `COc1ccccc1NC(=O)C1C2C=CC(O2)C1C(=O)O` (centres undefined), the viability was 100% (inactive).
The same measure for `COc1cc(NC(=O)Nc2ccccc2)c(OC)cc1NC(=O)CN1CCCCC1`: 82.8% (inactive); for `CCCCOc1ccc(C(=O)OC2CC(C)N(C)CC2C)cc1` (centres undefined): 96.4% (inactive); for `Cc1cccnc1Nc1nc(-c2ccc(O)cc2O)cs1`: 94.8% (inactive).
The result for `CCCOc1ccc(-c2nc(C#N)c(NCCCn3ccnc3)o2)cc1` reads 90.9% (inactive); that for `COc1ccc(Cl)cc1N1CCN(CCNC(=O)Nc2ccccc2C)CC1`, 101% (inactive).
The result for `CC(C)COc1ccc2[nH]c3c(c2c1)CCCC3=O` reads 101% (inactive).
On to `CCOc1ccc(NC(=O)c2cc3n(n2)C(C(F)(F)F)CC(c2ccco2)N3)cc1` (centres undefined), for which the viability was 106% (inactive).
The result for `COc1ccc2[nH]cc(C(=O)CN3CCN(C4CCCCC4)CC3)c2c1` reads 103% (inactive); that for `COc1cccc2c(C)nc(Nc3nc(CSc4nnc(C)s4)cc(=O)[nH]3)nc12`, 117% (inactive).
The same measure for `CC1CCC(C(=O)c2c(O)c3ccccc3oc2=O)CC1` (centres undefined): 88.2% (inactive); for `COc1ccc(OC)c(-n2nnnc2SCC(=O)Nc2ccc3c(c2)OCCO3)c1`: 103% (inactive); for `CC1=C(C)CS(=O)N(S(=O)(=O)c2ccccc2)C1` (centres undefined): 86.9% (inactive).
As to `O=C(Nc1cccc(-c2nc3ncccc3o2)c1)c1cc2ccccc2o1`, the viability was 116% (inactive).
The result for `COc1ccc(Cl)c(N2CCN(CCCNC(=O)Nc3ccc(C)cc3)CC2)c1` reads 84.9% (inactive); that for `CC1=C(SCCC#N)S/C(=C2\SC(C)=C(SCCC#N)S2)S1`, 112% (inactive); that for `Cc1cc(C)c2oc(-c3cccc(NC(=O)c4ccc(F)cc4)c3)nc2c1`, 104% (inactive).
With `C=CCn1c(SCC(=O)NC(=O)NCc2ccco2)nc2sc(CC)cc2c1=O`, the viability was 87.4% (inactive).
The result for `COc1cc(-c2nnc(COc3ccc4cc(Br)ccc4c3)o2)cc(OC)c1OC` reads 127% (inactive).
The same measure for `Cc1cc(/C=C2\C(=N)N3C(SCc4ccccc4)=NSC3=NC2=O)c(C)n1Cc1ccccc1`: 92.2% (inactive); for `Cn1c(=O)c2c(ncn2CC(=O)Nc2nc(-c3ccccc3Cl)cs2)n(C)c1=O`: 110% (inactive); for `CCCc1cc(C(=O)Cc2ccc(F)cc2)c(O)cc1O`: 96.5% (inactive).
The result for `CCOC(=O)c1c(CN2CCN(c3ccccc3)CC2)oc2ccc(O)cc12` reads 83.2% (inactive); that for `COc1cc(/C=c2\s/c(=C(/C#N)C(=O)N3CCCC3)n(-c3ccccc3)c2=O)ccc1O`, 104% (inactive); that for `COc1ccc(-c2nnc(SCCc3ccccc3)n2N)cc1`, 113% (inactive).
Regarding `Cc1c(Cl)cccc1-c1ccc(/C=N/n2cnnc2)o1`, the viability was 98.9% (inactive).
The same measure for `CC(=O)Nc1ccc(S(=O)(=O)NC2=C(N3CCN(Cc4ccccc4)CC3)C(=O)c3ccccc3C2=O)cc1`: 89.8% (inactive).
The same measure for `COC(=O)c1sccc1NC(=O)c1ccc2c(c1)OCO2`: 103% (inactive).
The same measure for `O=C(Nc1ccc(OC(F)F)c(Cl)c1)Nc1ccc2c(c1)OCO2`: 109% (inactive); for `CCCc1ccc(-c2cc(NC(=O)CSc3n[nH]c(N)n3)n(-c3ccccc3)n2)cc1`: 100% (inactive).
As for `COc1ccc(-c2noc(-c3ccc(Br)o3)n2)cc1OC`, the viability is 116% (inactive).
Regarding `O=C(COc1ccc(Cl)cc1)Nc1ccccc1C(=O)NCc1ccco1`, the viability is 82.7% (inactive).
The result for `CCCc1ccc(Oc2c(-c3ccc(O)c(C)c3O)n[nH]c2C)cc1` reads 97.3% (inactive).
The result for `Cn1c(SCC(=O)Nc2ccc(N3CCOCC3)cc2)nnc1-c1ccccc1` reads 109% (inactive); that for `CCCCC(=O)O[C@H]1CC[C@H]2[C@@H]3CCc4cc(O)ccc4[C@H]3CC[C@]12C`, 84% (inactive).
As for `O=C(CSc1nnc(-c2cc(-c3cccs3)nc3ccccc23)o1)NC1CCCCC1`, the viability was 98.4% (inactive).
The same measure for `CCOc1ccc(NC(=S)Nc2ccc(C)c([N+](=O)[O-])c2)cc1`: 121% (inactive); for `O=C(CSc1ncnc2c1oc1ccccc12)Nc1nc2ccccc2s1`: 105% (inactive); for `CCCSc1nc2c(cnn2-c2ccc(C)cc2)c(=O)[nH]1`: 93.1% (inactive).
With `CCOC(=O)c1c(N)sc2c(OC)c(Br)ccc12`, the viability was 109% (inactive).
The result for `CCn1c2c(c3cc(Br)ccc31)CCC/C2=N\O` reads 85.2% (inactive); that for `O=C1CCn2nc(-c3ccc(Cl)cc3)cc2N1`, 104% (inactive); that for `O=C(COC(=O)c1cccnc1Nc1cccc(C(F)(F)F)c1)NCc1ccc2c(c1)OCO2`, 130% (inactive).
The result for `O=C(Nc1nnc(-c2ccc3c(c2)CCCC3)o1)c1ccc(Cl)cc1Cl` reads 95.8% (inactive).
The result for `Cn1c(=O)c2cc(NCc3ccccc3)nnc2n(C)c1=O` reads 100% (inactive); that for `Cc1ccc(Cn2c(SCC(=O)Nc3cc(C)on3)nc3ccccc3c2=O)cc1`, 80.1% (inactive); that for `COc1ccc(OC)c(S(=O)(=O)N(C)CC(=O)N2CCN(c3ccc(F)cc3)CC2)c1`, 106% (inactive).
Regarding `CCOc1ccc(Nc2oc(-c3ccc(Cl)cc3)nc2C#N)cc1`, the viability was 106% (inactive).
The same measure for `Clc1ccc(-c2nc(NCCN3CCOCC3)c3ccccc3n2)cc1`: 83.1% (inactive).
The result for `Cc1ccc(S(=O)(=O)c2c(C)nn(C(C)(C)C)c2OC(=O)c2ccc(Br)o2)cc1` reads 103% (inactive); that for `COc1ccc(C(c2sc3ncnn3c2O)N2CC(C)OC(C)C2)cc1OC` (centres undefined), 98.1% (inactive).
The same measure for `Cc1ccc(C(C)C)c(OCC(=O)Nc2ccc3c(c2)nc(CN2CCCC2)n3C)c1`: 91.9% (inactive).
Regarding `Cc1ccc2[nH]c3c(N4CCN(Cc5ccc6c(c5)OCO6)CC4)ncnc3c2c1`, the viability was 88.1% (inactive).
The same measure for `Cc1cc(Cl)ccc1N=c1ssnc1Cl`: 104% (inactive); for `COc1ccccc1C1CC(c2c(-c3ccccc3)c3cc(Cl)ccc3[nH]c2=O)=NN1S(C)(=O)=O` (centres undefined): 83.6% (inactive).
The same measure for `CCCCCCCCOC(=O)C1=C(C)Nc2nnnn2C1c1cccs1` (centres undefined): 117% (inactive).
The same measure for `CCn1c(SCC(=O)Nc2ccc3c(c2)oc2ccccc23)nnc1-c1ccc(N)cc1`: 97.6% (inactive); for `Brc1ccccc1OCCCn1cnc2ccccc21`: 111% (inactive).
As to `C=C(C)COc1ccc(-c2n[nH]c(C)c2-c2ccccc2OC)c(O)c1`, the viability is 90.3% (inactive).
`O=C(COc1nc2ccccc2nc1N1CCOCC1)N1CCc2ccccc21`: the viability is 95.5% (inactive).
With `COc1cccc(C(=O)CSc2nnc(-c3cc(OC)cc(OC)c3)o2)c1`, the viability was 91.3% (inactive).
In the case of `COc1cc(OC)cc(C(=O)Nc2ccc(-c3nc4ccccc4o3)cc2)c1`, the viability is 107% (inactive).
The same measure for `Cc1nc2ccccc2n1CCc1nc2c3ccccc3nc(SCC(=O)NCc3ccco3)n2n1`: 101% (inactive).
